Results on 20 compounds are retold here after ChEMBL document CHEMBL1139838 (J Med Chem, 2007).

Assay [1] deals with Mu-type opioid receptor (Cavia porcellus) (UniProt P97266). Particulars: Ileum.
The target in assay [2] is Delta-type opioid receptor (Mus musculus) (UniProt P32300). Particulars: Vas deferens.
A further assay concerns the target Mu-type opioid receptor (Rattus norvegicus, UniProt P33535). Briefly: Displacement of [3H]DAMGO from mu opioid receptor in Wistar rat brain membrane. Type of assay: cell membranes. Summed up:
(§1)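 Wistar rat brain membranes in 50 mM Tris·HCl pH 7.4 with 200-300 µg protein. Tritiated ligand at 0.5-1 nM, with fresh unlabeled peptide at 10^-12 to 10^-5 M, for 45 min at 35 °C. Stopped by rapid GF/C filtration and ice-cold buffer washes, then scintillation counting. Nonspecific binding defined with 10 µM naloxone. Duplicates, repeated two or three times, mean ± SEM.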
Background: In a radioligand displacement assay an active substance lowers the binding of a labelled ligand.

Assay [3] concerns the target Delta-type opioid receptor (Rattus norvegicus, UniProt P33533). Description: Displacement of [3H]Ile5,6-deltorphin from delta opioid receptor in Wistar rat brain membrane. Type of assay: cell membranes. The procedure, abridged:
as §1

The target of assay [4] is Delta-type opioid receptor (Homo sapiens) (UniProt P41143). Description: Activity at human delta opioid receptor expressed in CHO cells by [35S]GTP-gamma-S binding assay. In kind it is functional, cell-based.
Chain of Delta-type opioid receptor (Homo sapiens) (P41143 whole entry): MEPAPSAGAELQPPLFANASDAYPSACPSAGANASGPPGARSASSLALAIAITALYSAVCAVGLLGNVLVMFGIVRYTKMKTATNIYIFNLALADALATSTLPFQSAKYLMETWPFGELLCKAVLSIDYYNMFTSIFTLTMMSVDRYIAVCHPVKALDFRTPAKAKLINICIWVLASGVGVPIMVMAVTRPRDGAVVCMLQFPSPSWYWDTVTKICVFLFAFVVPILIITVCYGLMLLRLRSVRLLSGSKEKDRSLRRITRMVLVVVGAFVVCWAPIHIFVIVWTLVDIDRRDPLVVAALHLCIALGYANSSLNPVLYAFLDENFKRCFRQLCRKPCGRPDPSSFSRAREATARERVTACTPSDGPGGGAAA
Assay [5] concerns the target Mu-type opioid receptor (Cavia porcellus) (UniProt P97266). The following applies: Ileum. The source holds these as a separate data set.

The structures appear in SMILES notation. pKi: −log10 of the molar value. The source made the active and inactive calls. No cut-off for these calls is given here. Where a SMILES comes first, the peptide text is derived from it. [ ]: non-standard residue; d: D form. Tic = O=C(O)[C@@H]1Cc2ccccc2CN1; Cha = N[C@@H](CC1CCCCC1)C(=O)O Where only a bound is given, the exact number is not on record here.

Chain of Delta-type opioid receptor (P33533 whole entry): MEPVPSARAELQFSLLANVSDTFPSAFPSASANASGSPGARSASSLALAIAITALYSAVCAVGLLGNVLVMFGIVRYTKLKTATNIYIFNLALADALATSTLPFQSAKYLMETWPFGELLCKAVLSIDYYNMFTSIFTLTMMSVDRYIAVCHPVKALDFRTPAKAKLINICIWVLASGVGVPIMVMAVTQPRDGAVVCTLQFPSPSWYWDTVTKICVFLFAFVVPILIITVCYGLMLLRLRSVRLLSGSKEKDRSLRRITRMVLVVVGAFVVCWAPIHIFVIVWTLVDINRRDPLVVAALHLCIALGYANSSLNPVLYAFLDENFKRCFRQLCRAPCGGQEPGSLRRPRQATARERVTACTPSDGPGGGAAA
Chain of Mu-type opioid receptor (Cavia porcellus) (P97266 whole entry): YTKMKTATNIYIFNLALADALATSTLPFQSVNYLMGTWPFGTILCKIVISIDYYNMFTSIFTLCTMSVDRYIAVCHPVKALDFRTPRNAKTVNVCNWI
Chain of Delta-type opioid receptor (Mus musculus) (P32300 whole entry): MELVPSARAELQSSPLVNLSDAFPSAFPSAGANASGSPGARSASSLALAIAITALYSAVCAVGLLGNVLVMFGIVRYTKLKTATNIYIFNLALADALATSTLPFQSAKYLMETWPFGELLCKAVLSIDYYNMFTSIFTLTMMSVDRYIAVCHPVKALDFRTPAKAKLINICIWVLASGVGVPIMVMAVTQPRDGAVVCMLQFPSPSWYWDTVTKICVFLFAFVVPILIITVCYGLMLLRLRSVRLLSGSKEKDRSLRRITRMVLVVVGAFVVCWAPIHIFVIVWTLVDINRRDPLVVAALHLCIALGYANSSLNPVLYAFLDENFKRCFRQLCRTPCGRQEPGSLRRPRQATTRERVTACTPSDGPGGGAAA
Chain of Mu-type opioid receptor (P33535 whole entry): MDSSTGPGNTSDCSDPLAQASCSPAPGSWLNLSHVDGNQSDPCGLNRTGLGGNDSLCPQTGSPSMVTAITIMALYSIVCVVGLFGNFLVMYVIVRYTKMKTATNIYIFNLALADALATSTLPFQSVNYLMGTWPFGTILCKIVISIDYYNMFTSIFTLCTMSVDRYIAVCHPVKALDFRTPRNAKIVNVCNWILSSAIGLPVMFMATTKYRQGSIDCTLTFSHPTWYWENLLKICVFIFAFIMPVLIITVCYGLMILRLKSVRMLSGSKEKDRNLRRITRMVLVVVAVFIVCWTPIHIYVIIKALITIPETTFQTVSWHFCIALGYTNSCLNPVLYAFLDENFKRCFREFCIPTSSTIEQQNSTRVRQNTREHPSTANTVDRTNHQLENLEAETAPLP

As for `NC(=O)[C@H](Cc1ccccc1)NC(=O)[C@H](Cc1ccccc1)NC(=O)[C@@H]1Cc2ccccc2CN1C(=O)[C@H](N)Cc1ccc(O)cc1`, the Ke is 1700 nM in assay [1] and 18 nM in assay [2].
For the compound `Cc1cc(O)cc(C)c1C[C@H](N)C(=O)N1Cc2ccccc2C[C@H]1C(=O)N[C@@H](C(=O)N[C@@H](Cc1ccccc1)C(=O)O)[C@@H](C)C1CCCCC1`, the pKi (usually the negative decadic logarithm of the Ki, by convention in mol/L) at Mu-type opioid receptor is 7.26; in assay [3], 8.82.
`Cc1cc(O)cc(C)c1C[C@H](N)C(=O)N1Cc2ccccc2CC1C(=O)N[C@@H](C(=O)N[C@@H](Cc1ccccc1)C(N)=O)[C@@H](C)C1CCCCC1` (stereo partly drawn): in assay [4], the outcome was inactive. The Ke is 1.94 nM in assay [2] and 120 nM in assay [5].
On to `Cc1cc(O)cc(C)c1C[C@H](N)C(=O)N1Cc2ccccc2CC1C(=O)N[C@H](C(=O)N[C@@H](Cc1ccccc1)C(=O)O)[C@H](C)C1CCCCC1` (stereo partly drawn), for which, in assay [4], the outcome was inactive. Moreover, the IC30 (usually the concentration at which the effect reaches the 30% level) in assay [1] turned out to be 150 nM. In assay [2], this compound displayed a Ke of 0.81 nM.
With `Cc1cc(O)cc(C)c1C[C@H](N)C(=O)N1Cc2ccccc2CC1C(=O)N[C@@H](C(=O)N[C@@H](Cc1ccccc1)C(N)=O)[C@H](C)C1CCCCC1` (stereo partly drawn), the result in assay [4] was inactive. In addition, the values for the Ke in assay [2] and in assay [5] were 1.7 nM and 670 nM, respectively.
Take `Cc1cc(O)cc(C)c1C[C@H](N)C(=O)N1Cc2ccccc2C[C@H]1C(=O)N[C@@H](C(=O)N[C@@H](Cc1ccccc1)C(N)=O)[C@H](C)C1CCCCC1`: the pKi was 6.54 on Mu-type opioid receptor and 7.89 in assay [3].
The corresponding values for `Cc1cc(O)cc(C)c1C[C@H](N)C(=O)N1Cc2ccccc2C[C@H]1C(=O)N[C@H](C(=O)N[C@@H](Cc1ccccc1)C(N)=O)[C@H](C)C1CCCCC1` are 6.77 and 8.39.
Turning to `Cc1cc(O)cc(C)c1C[C@H](N)C(=O)N1Cc2ccccc2CC1C(=O)N[C@H](C(=O)N[C@@H](Cc1ccccc1)C(N)=O)[C@H](C)C1CCCCC1` (stereo partly drawn), the outcome in assay [4] was inactive. This compound gave an IC40 in assay [1] of 110 nM. In assay [2], the Ke is 0.68 nM.
On to `Cc1cc(O)cc(C)c1C[C@H](N)C(=O)N1Cc2ccccc2C[C@H]1C(=O)N[C@@H](C(=O)N[C@@H](Cc1ccccc1)C(=O)O)[C@H](C)C1CCCCC1`, for which the pKi is 6.24 at Mu-type opioid receptor and 8.70 in assay [3].
Turning to `N[C@@H](Cc1ccc(O)cc1)C(=O)N1Cc2ccccc2C[C@H]1C(=O)N[C@@H](CC1CCCCC1)C(=O)N[C@@H](Cc1ccccc1)C(=O)O` (H-Y[Tic][Cha]F-OH), the pKi on Mu-type opioid receptor is 5.44; in assay [3], 9.21. The Ke in assay [2] amounted to 0.44 nM.
On to `Cc1cc(O)cc(C)c1C[C@H](N)C(=O)N1Cc2ccccc2C[C@H]1C(=O)N[C@H](C(=O)N[C@@H](Cc1ccccc1)C(=O)O)[C@@H](C)C1CCCCC1`, for which the pKi is 5.85 on Mu-type opioid receptor and 9.32 in assay [3].
`Cc1cc(O)cc(C)c1C[C@@H](N)C(=O)N1Cc2ccccc2C[C@H]1C(=O)N[C@@H](Cc1ccccc1)C(=O)N[C@@H](Cc1ccccc1)C(=O)O` yielded a Ke in assay [2] of 0.2 nM.
With `Cc1cc(O)cc(C)c1C[C@H](N)C(=O)N1Cc2ccccc2CC1C(=O)N[C@H](C(=O)N[C@@H](Cc1ccccc1)C(=O)O)[C@@H](C)C1CCCCC1` (stereo partly drawn), the result in assay [4] was inactive. Also, the Ke in assay [2] was determined as 0.24 nM; in assay [5] it was 970 nM.
As to `N[C@@H](Cc1ccc(O)cc1)C(=O)N1Cc2ccccc2C[C@H]1C(=O)N[C@@H](Cc1ccccc1)C(=O)N[C@@H](Cc1ccccc1)C(=O)O` (H-Y[Tic]FF-OH), the Ke in assay [1] was more than 10000 nM; in assay [2], 4.8 nM.
As for `Cc1cc(O)cc(C)c1C[C@H](N)C(=O)N1Cc2ccccc2C[C@H]1C(=O)N[C@@H](C(=O)N[C@@H](Cc1ccccc1)C(N)=O)[C@@H](C)C1CCCCC1`, the pKi is 6.70 on Mu-type opioid receptor and 8.15 in assay [3].
With `Cc1cc(O)cc(C)c1C[C@H](N)C(=O)N1Cc2ccccc2CC1C(=O)N[C@H](C(=O)N[C@@H](Cc1ccccc1)C(N)=O)[C@@H](C)C1CCCCC1` (stereo partly drawn), in assay [4], the result was inactive. For the same compound, the Ke in assay [2] came to 0.77 nM; in assay [5] it was 340 nM.
Turning to `Cc1cc(O)cc(C)c1C[C@H](N)C(=O)N1Cc2ccccc2C[C@H]1C(=O)N[C@H](C(=O)N[C@@H](Cc1ccccc1)C(N)=O)[C@@H](C)C1CCCCC1`, the pKi was 6.48 on Mu-type opioid receptor and 8.40 in assay [3].
Turning to `Cc1cc(O)cc(C)c1C[C@H](N)C(=O)N1Cc2ccccc2CC1C(=O)N[C@@H](C(=O)N[C@@H](Cc1ccccc1)C(=O)O)[C@@H](C)C1CCCCC1` (stereo partly drawn), the result in assay [4] was inactive. Besides, the figures for the Ke in assay [2] and in assay [5] were 0.11 nM and 19 nM, respectively.
The corresponding values for `Cc1cc(O)cc(C)c1C[C@H](N)C(=O)N1Cc2ccccc2CC1C(=O)N[C@@H](C(=O)N[C@@H](Cc1ccccc1)C(=O)O)[C@H](C)C1CCCCC1` (stereo partly drawn) are “inactive”, 0.55 nM and 290 nM.
Consider `Cc1cc(O)cc(C)c1C[C@H](N)C(=O)N1Cc2ccccc2C[C@H]1C(=O)N[C@H](C(=O)N[C@@H](Cc1ccccc1)C(=O)O)[C@H](C)C1CCCCC1`, for which the results for the pKi (on Mu-type opioid receptor; in assay [3]) were 6.55 and 8.70, respectively.
